The source of these data is ChEMBL document CHEMBL1153938, “Synthesis of hydroxypyrone- and hydroxythiopyrone-based matrix metalloproteinase inhibitors: developing a structure-activity relationship” (Bioorg Med Chem Lett, 2009).

The structures appear in SMILES notation.

For assay [1], the target named is T1, Interstitial collagenase (Homo sapiens) (UniProt P03956).
T1 sequence (whole entry): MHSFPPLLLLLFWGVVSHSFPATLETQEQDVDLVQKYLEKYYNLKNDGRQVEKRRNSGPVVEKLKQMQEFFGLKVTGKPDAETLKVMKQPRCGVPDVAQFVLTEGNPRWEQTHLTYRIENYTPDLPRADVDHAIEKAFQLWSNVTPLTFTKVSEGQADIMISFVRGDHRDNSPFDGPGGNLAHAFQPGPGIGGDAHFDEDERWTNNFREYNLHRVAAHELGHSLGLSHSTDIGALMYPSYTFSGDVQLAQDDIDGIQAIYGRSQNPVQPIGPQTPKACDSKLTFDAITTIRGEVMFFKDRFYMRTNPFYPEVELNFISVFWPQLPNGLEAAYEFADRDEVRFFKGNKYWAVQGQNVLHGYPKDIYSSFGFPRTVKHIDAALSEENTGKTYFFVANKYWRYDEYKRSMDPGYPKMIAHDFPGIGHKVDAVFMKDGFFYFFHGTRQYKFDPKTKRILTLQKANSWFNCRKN
As to the kind of experiment: Inhibition of human MMP1 catalytic domain at 50 uM after 1 hr by fluorescent substrate assay. In outline:
(§1)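 Single-concentration screen: each inhibitor tested at 50 µM against recombinant human MMP catalytic domain (MMP-1, MMP-2 or MMP-3) in a fluorescent substrate assay, with activity reported as percent inhibition.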

The target of assay [2] is T2, 72 kDa type IV collagenase (Homo sapiens, UniProt P08253). Put plainly: Inhibition of human MMP2 catalytic domain at 50 uM after 1 hr by fluorescent substrate assay. In outline: as §1
Target sequence in this assay (P08253 110-660 limits assumed): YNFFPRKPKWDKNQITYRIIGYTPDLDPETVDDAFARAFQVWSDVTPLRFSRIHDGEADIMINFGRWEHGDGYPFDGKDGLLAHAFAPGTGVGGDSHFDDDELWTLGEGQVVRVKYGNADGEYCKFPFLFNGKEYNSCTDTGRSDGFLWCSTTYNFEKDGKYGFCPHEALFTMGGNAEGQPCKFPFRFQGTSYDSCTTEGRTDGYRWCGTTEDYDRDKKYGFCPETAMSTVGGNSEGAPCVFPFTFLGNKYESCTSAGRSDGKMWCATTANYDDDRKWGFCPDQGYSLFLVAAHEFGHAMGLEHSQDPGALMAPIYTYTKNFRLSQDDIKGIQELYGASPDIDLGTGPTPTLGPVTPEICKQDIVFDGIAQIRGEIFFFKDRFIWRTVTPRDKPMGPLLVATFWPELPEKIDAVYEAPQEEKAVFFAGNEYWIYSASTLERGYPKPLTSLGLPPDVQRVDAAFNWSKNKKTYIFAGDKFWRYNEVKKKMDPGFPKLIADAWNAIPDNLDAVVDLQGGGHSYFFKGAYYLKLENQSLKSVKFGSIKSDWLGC
Assay [3] concerns the target T3, Stromelysin-1 (Homo sapiens, UniProt P08254). As to the kind of experiment: Inhibition of human MMP3 catalytic domain at 50 uM after 1 hr by fluorescent substrate assay. In outline:
as §1

In assay [4] the target is T2, 72 kDa type IV collagenase. As to the kind of experiment: Inhibition of human MMP2 catalytic domain by fluorescent substrate assay. In outline: (§2)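 IC50 against human MMP catalytic domain (MMP-1, MMP-2 or MMP-3) from a fluorescent substrate assay. It was determined only for inhibitors showing relatively strong inhibition in the 50 µM screen.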
Target sequence in this assay (P08253 whole entry, the tested form may be a part): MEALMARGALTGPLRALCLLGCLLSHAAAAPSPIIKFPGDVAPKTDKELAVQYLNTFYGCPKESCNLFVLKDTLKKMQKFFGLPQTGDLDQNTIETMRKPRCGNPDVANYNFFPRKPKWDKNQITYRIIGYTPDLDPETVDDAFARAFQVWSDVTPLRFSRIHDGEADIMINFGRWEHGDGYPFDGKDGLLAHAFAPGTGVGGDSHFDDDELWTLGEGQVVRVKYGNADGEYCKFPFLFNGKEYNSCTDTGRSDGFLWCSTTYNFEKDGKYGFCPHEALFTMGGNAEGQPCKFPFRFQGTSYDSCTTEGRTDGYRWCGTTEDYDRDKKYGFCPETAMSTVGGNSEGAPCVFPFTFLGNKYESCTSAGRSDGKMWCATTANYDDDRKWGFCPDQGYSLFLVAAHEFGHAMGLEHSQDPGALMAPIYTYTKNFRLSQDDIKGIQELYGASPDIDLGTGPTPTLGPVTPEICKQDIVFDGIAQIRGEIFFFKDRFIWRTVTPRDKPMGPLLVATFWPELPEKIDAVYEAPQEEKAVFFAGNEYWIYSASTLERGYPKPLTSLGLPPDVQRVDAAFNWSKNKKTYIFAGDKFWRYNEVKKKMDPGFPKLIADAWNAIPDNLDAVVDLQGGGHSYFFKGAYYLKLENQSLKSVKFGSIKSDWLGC
In assay [5] the target is T3, Stromelysin-1. As to the kind of experiment: Inhibition of human MMP3 catalytic domain by fluorescent substrate assay. In a few lines:
as §2

In a further assay the target is T4, Interstitial collagenase (Homo sapiens, UniProt P03956).
T4 sequence (P03956 whole entry): T1 sequence (whole entry)
Put plainly: Inhibition of human MMP1 catalytic domain by fluorescent substrate assay. In outline: as §2

T3 sequence (P08254 whole entry, the tested form may be a part): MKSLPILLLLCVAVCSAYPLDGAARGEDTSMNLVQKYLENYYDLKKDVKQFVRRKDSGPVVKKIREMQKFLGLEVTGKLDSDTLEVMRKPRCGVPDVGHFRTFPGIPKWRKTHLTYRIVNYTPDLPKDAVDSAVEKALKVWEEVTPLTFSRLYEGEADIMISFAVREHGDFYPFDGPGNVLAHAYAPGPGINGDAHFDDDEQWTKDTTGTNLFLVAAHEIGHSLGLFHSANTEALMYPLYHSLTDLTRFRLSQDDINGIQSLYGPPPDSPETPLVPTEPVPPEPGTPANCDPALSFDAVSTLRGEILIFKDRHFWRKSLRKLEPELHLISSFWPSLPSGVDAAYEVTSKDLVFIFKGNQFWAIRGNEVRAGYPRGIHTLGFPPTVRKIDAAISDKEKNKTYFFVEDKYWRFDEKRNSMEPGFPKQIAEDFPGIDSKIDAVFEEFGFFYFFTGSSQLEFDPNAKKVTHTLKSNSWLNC

Regarding `Cc1cc(=O)c(O)c(CNCc2ccc(-c3ccccc3)cc2)o1`, the inhibition in assay [1] was found to be 6%; in assay [2] it was 63%; on Stromelysin-1 [3] it was 4%. The same molecule displayed an IC50 in assay [4] of 37.7 µM.

Turning to `COc1ccc(CNC(=O)c2oc(C)cc(=O)c2O)cc1`, the inhibition in assay [1] came out at 29%; in assay [2], 26%; at Stromelysin-1 [3] it was 93%.

As to `CCOC(=O)c1c(C)oc(CNCc2ccc(-c3ccccc3)cc2)c(O)c1=O`, the inhibition in assay [1] is 13%; in assay [2], 18%; against Stromelysin-1 [3], less than 1%.

As to `Cc1occ(O)c(=O)c1C(=O)NCc1ccc(O)cc1`, the values for the inhibition (in assay [1]; in assay [2]; against Stromelysin-1 [3]) were 17%, 24% and 32%, respectively.

Regarding `Cc1occ(O)c(=S)c1C(=O)NCc1ccc(-c2ccccc2)cc1`, the inhibition was found to be 52% in assay [1], 94% in assay [2] and 45% at Stromelysin-1 [3]. In assay [4], the IC50 amounted to 23 µM.

For the molecule `COc1ccc(CNC(=O)c2c(C)occ(O)c2=O)cc1`, the inhibition was determined as 15% in assay [1], 33% in assay [2] and 18% against Stromelysin-1 [3].

On to `COc1ccc(CNC(=O)c2c(C)oc(CO)c(O)c2=O)cc1`, for which the inhibition in assay [1] came to 18%; in assay [2] it was 24%; at Stromelysin-1 [3] it was 32%.

Take `Cc1occ(O)c(=O)c1C(=O)NCc1ccc(-c2ccccc2)cc1`: the results for the inhibition (in assay [1]; in assay [2]; against Stromelysin-1 [3]) were 15%, 21% and 28%, respectively.

On to `Cc1cc(=O)c(O)c(C(=O)NCc2ccc(O)cc2)o1`, for which the figures for the inhibition (in assay [1]; in assay [2]; on Stromelysin-1 [3]) were 66%, 25% and 94%, respectively. In addition, the midpoint of inhibition at Stromelysin-1 [5], the IC50, lay at 3.7 µM.

In the case of `COc1ccc(CNC(=O)c2oc(C)cc(=S)c2O)cc1`, the figures for the inhibition (in assay [1]; in assay [2]; against Stromelysin-1 [3]) were 70%, 94% and 97%, respectively. The results for the IC50 (against Interstitial collagenase; in assay [4]; at Stromelysin-1 [5]) were 30 µM, 19 µM and 16.4 µM, respectively.

As to `O=C(NCc1ccc(-c2ccccc2)cc1)c1cc(=O)c(O)co1`, the inhibition was determined as 12% in assay [1], 14% in assay [2] and 44% against Stromelysin-1 [3].

Molecule `Cc1cc(=S)c(O)c(C(=O)NCc2ccc(-c3ccccc3)cc2)o1` yielded an IC50 at Stromelysin-1 [5] of 5.6 µM.

Take `COc1ccc(CNC(=O)c2c(C)occ(O)c2=S)cc1`: the results for the inhibition (in assay [1]; in assay [2]; against Stromelysin-1 [3]) were 49%, 69% and 36%, respectively. The IC50 in assay [4] was 30 µM.

For `COc1ccc(CNC(=O)c2cc(=S)c(O)co2)cc1`, the inhibition in assay [1] was 31%; in assay [2] it was 85%; on Stromelysin-1 [3], 91%. This molecule also registered a 50% inhibitory concentration (IC50) at Stromelysin-1 [5] of 13.9 µM.

On Interstitial collagenase, `Cc1cc(=O)c(O)c(C(=O)NCc2ccc(-c3ccccc3)cc2)o1` registered a half-inhibitory concentration (IC50) greater than 50 µM.

On to `O=C(NCc1ccc(-c2ccccc2)cc1)c1cc(=S)c(O)co1`, for which the inhibition in assay [1] is 62%; in assay [2], 98%; against Stromelysin-1 [3] it was 91%. Moreover, the IC50 at Interstitial collagenase came to 44 µM; in assay [4] it was 14.4 µM; on Stromelysin-1 [5], 13.3 µM.

Take `COc1ccc(CNC(=O)c2cc(=O)c(O)co2)cc1`: the results for the inhibition (in assay [1]; in assay [2]; at Stromelysin-1 [3]) were 16%, 11% and 22%, respectively.

For the molecule `Cc1cc(=O)c(O)c(COCc2ccc(-c3ccccc3)cc2)o1`, the values for the inhibition (in assay [1]; in assay [2]; against Stromelysin-1 [3]) were 21%, 15% and 26%, respectively.
